GPR7 antag: blocks human GPR7 receptor signaling; AID 1861; GPR7-expressing cells, fluorescence antagonist assay; inhibition, % at 4.4 µM; hit rate 1.1% among 290,000; P48145; in the data active = inhibition above about 16%, passing the limit was not always enough;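 note: cells stimulated with the agonist NPW; 0% = agonist with vehicle and 100% = vehicle without agonist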
CHO parental Ca: counter-screen for OX1R antagonists: effect in parental CHO cells. inhibition, % at 5.6 µM. AID 463079. hit rate 0.63% among 330,000. parental CHO-K1, ATP-induced calcium, Fluo-8 fluorescence;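 active = inhibition above that plate's mean sample inhibition plus 3 SD, cut at about 26% in these data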;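 note: 0% = ATP-challenged DMSO wells and 100% = DMSO wells without ATP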
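Test system: parental CHO cells; detection: calcium-sensitive Fluo-8 fluorescence; evaluation: percent inhibition of calcium signal; also added: ATP as calcium-mobilizing challenge; repeats: one well per compound; control set: ATP-challenged DMSO wells low, unchallenged DMSO wells high; compound: single nominal dose of 5.6 µM per compound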
TAAR1 antagonist: human TAAR1 antagonism | CHO RD-HGA16 TAAR1, Fluo-8 calcium fluorescence, antagonist | inhibition, % at 3 µM | hit rate 1.5% among 360,000;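 active = inhibition above a per-plate cutoff, the mean inhibition of test compounds on that plate plus 3 SD, cut at about 49% in these data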;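 note: 0% = DMSO plus EC80 beta-PEA response and 100% = DMSO alone without agonist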
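Test system: RD-HGA16 CHO cells with stable hTAAR1 and Gα16 / Probe or stimulus: EC80 β-phenethylamine stimulus / Times: seeding 17-24 h prior, 75-min 37 °C, 30-min RT dye loading / Detection: Fluo-8 calcium-sensitive fluorescence / Read-out basis: % inhibition scaled between DMSO and EC80 PEA controls / Repeats: singlicate, one well per test compound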
OX1R antag-1: human HCRTR1 antagonism. CHO/OX1R cells, Fluo-8 calcium fluorescence, orexin A. hit rate 0.43% among 330,000. O43613. inhibition, % at 5 µM;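 active = inhibition above its plate's threshold, mean inhibition of all tested compounds on the plate plus 3 SD, cut at about 37% in these data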;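 note: 0% = orexin A challenge wells and 100% = SB-334867-A antagonist wells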
Target sequence (O43613 whole entry, looked up): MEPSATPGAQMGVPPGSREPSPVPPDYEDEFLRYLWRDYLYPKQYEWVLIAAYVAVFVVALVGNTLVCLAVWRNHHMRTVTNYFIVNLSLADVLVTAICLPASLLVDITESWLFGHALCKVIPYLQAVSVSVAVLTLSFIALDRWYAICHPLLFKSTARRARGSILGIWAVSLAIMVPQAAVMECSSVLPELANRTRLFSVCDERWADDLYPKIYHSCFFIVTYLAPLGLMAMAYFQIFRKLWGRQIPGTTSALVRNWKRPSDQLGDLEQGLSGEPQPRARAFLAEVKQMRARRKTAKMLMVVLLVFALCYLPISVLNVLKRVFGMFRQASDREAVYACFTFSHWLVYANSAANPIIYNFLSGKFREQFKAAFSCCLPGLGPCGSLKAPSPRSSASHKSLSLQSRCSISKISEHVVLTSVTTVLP
TAAR1 ag: agonists of human TAAR1. activation, % at 3 µM. CHO RD-HGA16 TAAR1, Fluo-8 calcium fluorescence; vehicle wells 0%, saturating PEA agonist 100%. AID 624467. hit rate 0.99% among 360,000. Q96RJ0;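 active = activation above the mean activation of all test compounds in the run plus 3 SD, cut at about 38% in these data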
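System: CHO RD-HGA16 cells carrying human TAAR1 plus Gα16; Incubation: 17-24 h seeding, 75 min 37 °C dye, 30 min RT; Measured by: Fluo-8 fluorescence, 5 s baseline then 140 s kinetic read; Control set: DMSO and PEA EC100; Replication: single well for each compound.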
OX1R antag-2: OX1R (human) antagonism | OX1R-expressing cells, FRET antagonist read-out | O43613 | hit rate 1.8% among 330,000 | inhibition, % at 6.6 µM; in the data active = inhibition mostly above about 38%, no sharp cut-off; inactive = mostly below about 40%;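 note: 0% = agonist challenge alone and 100% = reference antagonist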
GPR7 antag cf: confirmation of human GPR7 antagonists. hit rate 52% among 2,400. inhibition, % at 4.4 µM. GPR7-expressing cells, calcium fluorescence antagonist mode. shares compounds with GPR7 antag; in the data active = inhibition above about 24%;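 note: stimulated with the GPR7 agonist NPW; 0% = agonist plus vehicle and 100% = vehicle alone without agonist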
MCHR1 antagonist: counter-screen for GPR7 antagonists: antagonists of human MCHR1 | shares compounds with GPR7 antag | MCHR1-expressing cells, fluorescence antagonist assay | inhibition, % at 4.4 µM | hit rate 62% among 2,400; in the data active = inhibition above about 22%;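 note: 0% = vehicle with agonist and 100% = vehicle without agonist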
* marks the source's active call; other numbers are inactive results; ! = a repeat was not active. The list is not random: actives were taken first. Their share in the collection is about 4.5%.

`O=C(Nc1ccc(F)c(Cl)c1)C1Cc2c(-c3ccccc3Oc3ccccc3)ccnc2O1` (configuration not stated) gave TAAR1 antagonist 13 and TAAR1 ag 1.
COc1ccc(C(=O)N(C)Cc2ccc(C)o2)cc1OC1CCN(C(C)=O)CC1 was read as GPR7 antag 23*, CHO parental Ca -7, TAAR1 antagonist -33, OX1R antag-1 -16, TAAR1 ag 5, OX1R antag-2 5, GPR7 antag cf 1 and MCHR1 antagonist 36*.
Screening COc1ccc(Br)cc1C1NC(=O)NC(C)=C1C(=O)N(C)C (configuration not stated) returned GPR7 antag 23*, CHO parental Ca -5, TAAR1 antagonist 10, OX1R antag-1 -12, TAAR1 ag 7, OX1R antag-2 2, GPR7 antag cf 5 and MCHR1 antagonist 4.
C[C@@H]1COC(=O)[C@H](NC(=O)OCC2c3ccccc3-c3ccccc32)C/C=C\C[C@@H](CC(=O)N(CCO)Cc2ccccc2)C(=O)N1 was read as CHO parental Ca -24, OX1R antag-1 -30 and OX1R antag-2 5.
Screening COC(=O)C1=C(C)N(CC2CC2)C(=NCc2cccc(C(F)(F)F)c2)N[C@H]1c1ccccc1 returned CHO parental Ca -8, OX1R antag-1 3 and OX1R antag-2 7.
`CCN(c1ccccc1)S(=O)(=O)c1cc(C(=O)Nc2cccc(Cl)c2)ccc1F` gave GPR7 antag 26*, CHO parental Ca 12, TAAR1 antagonist 32, OX1R antag-1 -2, TAAR1 ag 7, OX1R antag-2 21, GPR7 antag cf 9 and MCHR1 antagonist 51*.
`COc1ccc(C(=O)N(C(C)C)C(C)C)c(OC)c1` gave GPR7 antag 25*, CHO parental Ca -3, TAAR1 antagonist 2, OX1R antag-1 -4, TAAR1 ag 10, OX1R antag-2 8, GPR7 antag cf 14 and MCHR1 antagonist 8.
Screening COc1ccc(C(N)c2csc(Nc3ccc(S(C)(=O)=O)cc3)n2)cc1 (configuration not stated) returned TAAR1 antagonist -3 and TAAR1 ag 3.
NCCCC(C(=O)O)N(C(=O)OCc1ccccc1)C(=O)OCc1ccccc1 (configuration not stated) was read as TAAR1 antagonist 2 and TAAR1 ag 1.
For O=C(Cc1ccccc1)N/N=C/c1ccc([N+](=O)[O-])s1 the results were GPR7 antag 0, CHO parental Ca -14, TAAR1 antagonist 1, OX1R antag-1 -9, TAAR1 ag 31 and OX1R antag-2 58.
Screening CCc1nc2c(OCc3cccc(Cl)c3)cccn2c1N(C)C(=O)c1ccncc1 returned TAAR1 antagonist -7 and TAAR1 ag 2.
Screening CNCCCC12CCC(c3ccccc31)c1ccccc12 returned GPR7 antag 28*!, CHO parental Ca -1, TAAR1 antagonist 22, OX1R antag-1 -20, TAAR1 ag 19, OX1R antag-2 11, GPR7 antag cf 34* and MCHR1 antagonist 29*.
Screening N#Cc1ccc(S(=O)(=O)N2CCCN(c3ccc(C(F)(F)F)cn3)CC2)cc1 returned GPR7 antag 24*, CHO parental Ca -11, TAAR1 antagonist 4, OX1R antag-1 -14, TAAR1 ag -2, OX1R antag-2 3, GPR7 antag cf 19 and MCHR1 antagonist 8.
COc1cccc(NC(=O)Nc2nc(SC(C)(C)C)ns2)c1 was read as GPR7 antag 29*, CHO parental Ca 74*, TAAR1 antagonist 59*, OX1R antag-1 75*, TAAR1 ag 19, OX1R antag-2 36, GPR7 antag cf 60* and MCHR1 antagonist 72*.
`COc1ccc(C2=Nc3ccccc3NC(=O)C2N(Cc2ccccc2)C(=O)C2=NNC(=O)CC2)cc1` (configuration not stated) gave TAAR1 antagonist -6 and TAAR1 ag 2.
For O=C1C2C3c4ccccc4C(c4ccccc43)C2C(=O)N1c1ccncc1 (configuration not stated) the results were GPR7 antag -2, TAAR1 antagonist 20 and TAAR1 ag 1.
O=C(Cn1c(C(=O)N2CCc3ccccc3C2)cc2sccc21)c1ccccc1 was read as GPR7 antag -2, CHO parental Ca -19, OX1R antag-1 -25 and OX1R antag-2 11.
Screening O=C(Nc1cccc(F)c1)Nc1cccc(Cl)c1 returned GPR7 antag 34*, CHO parental Ca 34, TAAR1 antagonist -14, OX1R antag-1 24, TAAR1 ag 9, OX1R antag-2 31, GPR7 antag cf 40* and MCHR1 antagonist 55*.
For CCc1ccc(/C=C2/Sc3ccccc3N(CC(=O)NCCCN3CCOCC3)C2=O)cc1 the results were GPR7 antag 25*, CHO parental Ca 13, TAAR1 antagonist 21, OX1R antag-1 5, TAAR1 ag 9, OX1R antag-2 11, GPR7 antag cf 17 and MCHR1 antagonist 11.
CCN(CC)CC(=O)Nc1cccc2c1C(=O)c1ccccc1C2=O was read as GPR7 antag -11, CHO parental Ca -17, TAAR1 antagonist 1, OX1R antag-1 -2, TAAR1 ag 7 and OX1R antag-2 13.
Screening COc1ccc2cc(C(=O)NCc3ccccc3)c(=O)oc2c1 returned GPR7 antag 34*, CHO parental Ca -3, TAAR1 antagonist -9, OX1R antag-1 -4, TAAR1 ag 0, OX1R antag-2 8, GPR7 antag cf 12 and MCHR1 antagonist 1.
Screening CC(C)CCCN1C(Nc2ccccc2)=NC[C@@H]1Cc1ccccc1 returned GPR7 antag 36*, CHO parental Ca -30, OX1R antag-1 -38, OX1R antag-2 17, GPR7 antag cf 31* and MCHR1 antagonist 24*.
For O=C(c1cc(-c2ccc(F)cc2)on1)N1CCCCCC1 the results were GPR7 antag 36*, CHO parental Ca -20, TAAR1 antagonist 13, OX1R antag-1 -27, TAAR1 ag 4, OX1R antag-2 21, GPR7 antag cf 5 and MCHR1 antagonist 26*.
`CC(C)c1ccc(NC(=O)Nc2nc(C(N)c3ccccc3Cl)cs2)cc1` (configuration not stated) gave TAAR1 antagonist 27 and TAAR1 ag 30.
